{"source": "ChEMBL document CHEMBL1126013", "about": "“Synthesis and evaluation of some water-soluble prodrugs and derivatives of taxol with antitumor activity” (J Med Chem, 1992)", "key": {"Mus musculus [1]": {"tested_on": "Mus musculus", "experiment": "Number of survivors after 11 days at a dose of 10.5 mg/Kg tested in 6 mice", "type": "functional", "outline": "(§1)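 MX-1 human mammary carcinoma xenograft implanted under the renal capsule of mice. The study was run at the National Cancer Institute following the procedures of NIH Publication No. 84-2635. Average tumor weight was recorded at the start and end of treatment, and survivors were counted after 11 days. Dosed groups were compared with an untreated control group.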"}, "Bos taurus": {"species_on_record": "Bos taurus", "experiment": "Relative effect on microtubular assembly (Tubulin polymerized by derivative/tubulin polymerized by taxol)", "type": "functional", "outline": "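Bovine brain tubulin, purified from microtubule-associated proteins by phosphocellulose chromatography, used at 10 μM. Turbidity followed at 350 nm. Polymer pelleted at 200000g, 37 °C, 4 min, depolymerized on ice, and protein measured by Bradford.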"}, "Mus musculus [2]": {"tested_on": "Mus musculus", "experiment": "Tumor growth or regression measured as Percent treated by control at a dose of 10.5 mg/Kg to mice with MX-1 xenograft", "type": "functional", "outline": "(§2)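 Subrenal capsule MX-1 mammary xenograft in mice, run at the National Cancer Institute per NIH Publication No. 84-2635. %T/C = (Δ tumor weight treated / Δ tumor weight control) × 100 where tumors grew. Where tumors regressed, %T/C = (Δ tumor weight treated / initial control tumor weight) × 100.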"}, "Mus musculus [3]": {"tested_on": "Mus musculus", "experiment": "Number of survivors after 11 days at a dose of 42 mg/Kg tested in 5 mice", "type": "functional", "outline": "as §1"}, "Mus musculus [4]": {"tested_on": "Mus musculus", "experiment": "Final average tumor weight was measured in mice induced with human mammary carcinoma at a dose of 42 mg/Kg", "type": "functional", "outline": "as §1"}, "Mus musculus [5]": {"tested_on": "Mus musculus", "experiment": "Number of survivors after 11 days at a dose of 5.25 mg/Kg tested in 6 mice", "type": "functional", "outline": "as §1"}, "Mus musculus [6]": {"tested_on": "Mus musculus", "experiment": "Tumor growth or regression measured as Percent treated by control at a dose of 5.25 mg/Kg to mice with MX-1 xenograft", "type": "functional", "outline": "as §2"}, "Mus musculus [7]": {"tested_on": "Mus musculus", "experiment": "Initial average tumor weight was measured in mice induced with human mammary carcinoma at a dose of 42 mg/Kg", "type": "functional", "outline": "as §1"}, "Mus musculus [8]": {"tested_on": "Mus musculus", "experiment": "Final average tumor weight was measured in mice induced with human mammary carcinoma at a dose of 5.25 mg/Kg", "type": "functional", "outline": "as §1"}, "B16 [9]": {"tested_on": "B16", "experiment": "Relative effect on B16 melanoma cell proliferation was determined [IC50 (taxol)/IC50 (derivative)]", "type": "functional, Mus musculus"}, "B16 [10]": {"tested_on": "B16", "experiment": "Percentage change in cell number of B16 melanoma cells treated with 10e-5 M dose", "type": "functional, Mus musculus", "outline": "(§3)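 B16 melanoma cells exposed to 10⁻⁵ or 10⁻⁶ M compound for 8 h, then rinsed three times with fresh medium. Cells then grown in drug-free medium for 48 h and counted. Result given as percent change relative to the cell number at time zero. Controls are the average of three experiments.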"}, "Mus musculus [11]": {"tested_on": "Mus musculus", "experiment": "Initial average tumor weight was measured in mice induced with human mammary carcinoma at a dose of 10.5 mg/Kg", "type": "functional", "outline": "as §1"}, "Mus musculus [12]": {"tested_on": "Mus musculus", "experiment": "Tumor growth or regression measured as Percent treated by control at a dose of 42 mg/Kg to mice with MX-1 xenograft", "type": "functional", "outline": "as §2"}, "Mus musculus [13]": {"tested_on": "Mus musculus", "experiment": "Initial average tumor weight was measured in mice induced with human mammary carcinoma at a dose of 5.25 mg/Kg", "type": "functional", "outline": "as §1"}, "Mus musculus [14]": {"tested_on": "Mus musculus", "experiment": "Antitumor activity of taxoland the derivative against mammary carcinoma xenograft in mice", "type": "functional", "outline": "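MX-1 human mammary carcinoma xenograft implanted under the renal capsule in mice. Study run at the National Cancer Institute following NIH Publication No. 84-2635. Tumor weights recorded at the start and at the end. Survivors counted after 11 days. %T/C = (Δ tumor weight treated/Δ tumor weight control) × 100 where the tumor grows, and (Δ tumor weight treated/initial control tumor weight) × 100 where it regresses.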"}, "[15]": {"experiment": "Solubility in water", "type": "physicochemical", "details": "read-out: S"}, "Mus musculus [16]": {"tested_on": "Mus musculus", "experiment": "Final average tumor weight was measured in mice induced with human mammary carcinoma at a dose of 10.5 mg/Kg", "type": "functional", "outline": "as §1"}, "B16 [17]": {"tested_on": "B16", "experiment": "Percentage change in cell number of B16 melanoma cells treated with 10e-6 M dose", "type": "functional, Mus musculus", "outline": "as §3"}, "B16 [18]": {"tested_on": "B16", "experiment": "Concentration required to inhibit the proliferation of B16 melanoma cells was determined", "type": "functional, cell-based", "details": "Mus musculus"}}, "note": "pIC50: −log10 of the molar value.", "data": [{"smiles": "CC(=O)O[C@H]1C(=O)[C@]2(C)[C@@H](OC(=O)CN(C)C)C[C@H]3OC[C@@]3(OC(C)=O)[C@H]2[C@H](OC(=O)c2ccccc2)[C@]2(O)C[C@H](OC(=O)[C@H](OC(=O)CN(C)C)[C@@H](NC(=O)c3ccccc3)c3ccccc3)C(C)=C1C2(C)C.CS(=O)(=O)O.CS(=O)(=O)O", "values": [{"measurement": "No. of survivors", "setting": "Mus musculus [1]", "value": 5}, {"measurement": "Relative effect", "setting": "Bos taurus", "value": 0.42}, {"measurement": "T/C", "setting": "Mus musculus [2]", "value": 193, "unit": "%"}, {"measurement": "No. of survivors", "setting": "Mus musculus [3]", "value": 4}, {"measurement": "Final average tumor weight", "setting": "Mus musculus [4]", "value": 4.35, "unit": "mg"}, {"measurement": "No. of survivors", "setting": "Mus musculus [5]", "value": 6}, {"measurement": "T/C", "setting": "Mus musculus [6]", "value": 70, "unit": "%"}, {"measurement": "Initial average tumor weight", "setting": "Mus musculus [7]", "value": 0.66, "unit": "mg"}, {"measurement": "Final average tumor weight", "setting": "Mus musculus [8]", "value": 2.51, "unit": "mg"}, {"measurement": "Relative effect", "setting": "B16 [9]", "value": 0.45}, {"measurement": "Change in cell number", "setting": "B16 [10]", "value": -72, "unit": "%"}, {"measurement": "Initial average tumor weight", "setting": "Mus musculus [11]", "value": 0.59, "unit": "mg"}, {"measurement": "T/C", "setting": "Mus musculus [12]", "value": 144, "unit": "%"}, {"measurement": "Initial average tumor weight", "setting": "Mus musculus [13]", "value": 0.71, "unit": "mg"}, {"measurement": "Relative antitumor activity", "setting": "Mus musculus [14]", "value": 4}, {"measurement": "solubility", "setting": "[15]", "value": "> 8.11", "unit": "mM"}, {"measurement": "Final average tumor weight", "setting": "Mus musculus [16]", "value": 5.55, "unit": "mg"}, {"measurement": "Change in cell number", "setting": "B16 [17]", "value": 137, "unit": "%"}, {"measurement": "pIC50", "setting": "B16 [18]", "value": 7.38}]}]}
